Published values pooled from the literature.
Target: Serine/threonine-protein kinase Chk1 (CHEK1, Homo sapiens, UniProt O14757)
One construct used (O14757 1-476): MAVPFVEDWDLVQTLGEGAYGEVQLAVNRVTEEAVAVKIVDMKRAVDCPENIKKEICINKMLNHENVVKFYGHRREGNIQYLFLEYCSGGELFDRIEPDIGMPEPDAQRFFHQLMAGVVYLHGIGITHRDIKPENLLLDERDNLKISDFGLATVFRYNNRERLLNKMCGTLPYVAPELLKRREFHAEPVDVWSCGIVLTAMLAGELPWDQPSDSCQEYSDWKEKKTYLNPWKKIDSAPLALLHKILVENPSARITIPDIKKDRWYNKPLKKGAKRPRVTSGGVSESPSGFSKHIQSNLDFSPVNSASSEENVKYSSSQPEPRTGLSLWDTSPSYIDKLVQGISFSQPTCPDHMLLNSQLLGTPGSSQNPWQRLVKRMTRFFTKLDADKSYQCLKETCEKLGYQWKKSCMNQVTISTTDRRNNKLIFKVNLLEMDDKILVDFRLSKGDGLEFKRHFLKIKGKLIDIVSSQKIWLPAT

| SMILES | effect on | mode | method | tested at | quantity | value |
| --- | --- | --- | --- | --- | --- | --- |
| COc1ncccc1-c1cnn2ccc(N3CCN(C(=O)OC(C)C)CC3)nc12 | binding | – | competition with immobilised ligand | 1 µM | remaining binding | 100% |
| O=c1[nH]c2ccccc2n1C1CCN(Cc2ccc(-c3[nH]c4cc5ncnc5cc4nc3-c3ccccc3)cc2)CC1 | cell-free assay | – | – | 0.5 µM | remaining signal | 107% |
| Cn1cc(-c2cccc(N3CCc4c(sc5c4CC(C)(C)C5)C3=O)c2CO)cc(Nc2ccncn2)c1=O | enzyme activity | inhibitor | – | 1 µM | inhibition | 1% |
| COc1cc(Nc2ncc(F)c(Nc3ccc4c(n3)NC(=O)C(C)(C)O4)n2)cc(OC)c1OC | binding | – | competition with immobilised ligand | 10 µM | inhibition | 62% |
| CC(C)(C)c1cc(C=C(C#N)C#N)cc(Br)c1O | enzyme activity | inhibitor | – | 0.5 µM | remaining activity | 100% |
| C#Cc1n[nH]c2c(-c3cn([C@@H](C)c4ccccc4)c(=O)[nH]c3=O)cc(F)cc12 | enzyme activity | inhibitor | – | 0.1 µM | inhibition | -1.2% |
| Cc1nn(C)cc1-c1nc2c(N3CCN(Cc4ccc(Cl)cc4)CC3)c(Cl)cnc2[nH]1 | binding | – | competition with immobilised ligand | 1 µM | remaining binding | 100% |
| Cn1cc(-c2cc(F)cc(N3CCn4c(cc5c4CCCC5)C3=O)c2CO)cc(Nc2ccc(N3CCN(C4COC4)CC3)cn2)c1=O | enzyme activity | inhibitor | – | 0.1 µM | inhibition | 2% |
| Cn1cncc1[C@@](O)(COc1ccc(C#N)cc1-c1ccc(OC(F)(F)F)cc1)c1ccc(C#N)cc1 | cell-free assay | – | competition with immobilised ligand | 1 µM | remaining binding | 100% |
| C#Cc1n[nH]c2c(-c3cn([C@@H](C)c4ccccn4)c(=O)[nH]c3=O)cc(F)cc12 | enzyme activity | inhibitor | – | 0.1 µM | inhibition | -3.2% |
| Nc1ncc(-c2nc(N3CCOCC3)nc(N3CCOCC3)n2)c(C(F)F)n1 | binding | – | competition with immobilised ligand | 10 µM | remaining binding | 67% |
